# Measured values gathered from unrelated publications.
# Target: High affinity nerve growth factor receptor (NTRK1, Homo sapiens, UniProt P04629)
SMILES,effect on,method,tested at,remaining binding [%]
CCS(=O)(=O)c1cc2cc(C[C@@](O)(CC(C)(C)c3ccc(F)cc3C(N)=O)C(F)(F)F)[nH]c2cn1,cell-free assay,competition with immobilised ligand,1 µM,74
CC(C)(C)c1ccc(-c2nc(CBr)nn2-c2cccc(O)c2)cc1,cell-free assay,competition with immobilised ligand,10 µM,71
CN1CCN(c2ccc(Nc3nccc(-c4cccc([N+](=O)[O-])c4)n3)cc2C(F)(F)F)CC1,binding,,10 µM,13
Cc1cc(-n2nc(Cc3cc(F)cc(C(F)(F)F)c3)nc2C)ccc1C(N)=O,cell-free assay,competition with immobilised ligand,1 µM,97
Nc1ncc2c(n1)-c1c([nH]c3ccc(C#CC4CC4)cc13)CCCC2,binding,competition with immobilised ligand,1 µM,69
CC(C)(O)c1cncc(-c2nc3ccc(F)cc3n2C2CC2)c1,cell-free assay,competition with immobilised ligand,1 µM,100
CN(CCCC(F)(F)F)c1nccc(-c2cnn3ncccc23)n1,binding,,1 µM,100
c1cncc(-c2cccc(Nc3nccc(NC4CCCCC4)n3)c2)c1,binding,competition with immobilised ligand,10 µM,5.3
CN(C)c1ncc(F)c(-c2cnn3ncccc23)n1,binding,,1 µM,97
Nc1c(C(=O)NCc2ccc(C(=O)NCCCC3CCCCC3)cc2)cnn1-c1ccccc1,cell-free assay,competition with immobilised ligand,0.1 µM,100
COc1ccnn2ncc(-c3ccnc(N(C)C)n3)c12,binding,,1 µM,79
O=C(NCCCN1CCOCC1)c1ccc(Nc2nccc(-c3cc4ccccc4s3)n2)cc1,binding,competition with immobilised ligand,1 µM,19
N[C@H]1CCN(c2nccc(-c3cnn4ncccc34)n2)C1,binding,,1 µM,85
COc1cnc(Nc2cccc(S(N)(=O)=O)c2)nc1N1CCN(c2ccccc2)C(=O)C1,binding,competition with immobilised ligand,1 µM,100
c1cnn2ncc(-c3ccnc(N4CCC45COC5)n3)c2c1,binding,,1 µM,53
O=C(c1ccc(Nc2ncc(Cl)c(-c3cc4ccccc4s3)n2)cc1)N1CCC(N2CCCC2)CC1,binding,competition with immobilised ligand,1 µM,1.4
